In brackets after ≈: the same amount, converted by molar mass. Activity calls are given as the source filed them. The calls are words filed in the database; no cut-off is given here.
Legend:
Bacillus subtilis [1] = test: Antibacterial activity against Bacillus subtilis MTCC 121 after 24 hrs by agar dilution method; assay type: functional; conditions: MTCC 121, 24 h
Pseudomonas aeruginosa [2] = test: Antibacterial activity against Pseudomonas aeruginosa MTCC 2453 after 24 hrs by agar dilution method; assay type: functional; conditions: MTCC 2453, 24 h
Candida albicans [3] = test: Antifungal activity against Candida albicans MTCC 3017 after 48 hrs by agar dilution method; assay type: functional; conditions: MTCC 3017, 48 h
Procedure, shortened: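 Same disk/dilution format as the antibacterial assay, on potato dextrose agar (39 g/L). Compounds were from DMSO stock, loaded at 1 to 80 per disk, in triplicate. Plates were incubated at 28 ± 2 °C for 48 h. MIC was the lowest amount that arrested growth. Equivalent DMSO served as solvent control.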

Staphylococcus [4] = test: Antibacterial activity against Staphylococcus MLS-16 MTCC 2940 after 24 hrs by agar dilution method; assay type: functional; conditions: MLS-16 MTCC 2940, 24 h
Micrococcus luteus [5] = test: Antibacterial activity against Micrococcus luteus MTCC 2470 at 80 ug/ml after 24 hrs by agar dilution method; assay type: functional, organism-based
[6] = system: Mycobacterium tuberculosis; test: Antibacterial activity against Mycobacterium tuberculosis H37Rv at 32 ug/ml […] by agar dilution method; assay type: functional, organism-based
Staphylococcus aureus [7] = test: Antibacterial activity against Staphylococcus aureus MTCC 96 after 24 hrs by agar dilution method; assay type: functional; conditions: MTCC 96, 24 h
Micrococcus luteus [8] = test: Antibacterial activity against Micrococcus luteus MTCC 2470 after 24 hrs by agar dilution method; assay type: functional; conditions: MTCC 2470, 24 h
Pseudomonas aeruginosa [9] = test: Antibacterial activity against Pseudomonas aeruginosa MTCC 2453 at 80 ug/ml after 24 hrs by agar dilution method; assay type: functional, organism-based
Raoultella planticola = test: Antibacterial activity against Klebsiella planticola MTCC 530 at 80 ug/ml after 24 hrs by agar dilution method; assay type: functional, organism-based
Escherichia coli = test: Antibacterial activity against Escherichia coli MTCC 739 at 80 ug/ml after 24 hrs by agar dilution method; assay type: functional, organism-based
Pseudomonas aeruginosa [10] = test: Antibacterial activity against Pseudomonas aeruginosa MTCC 2453 at 20 ug/ml after 24 hrs by disk diffusion method; assay type: functional; conditions: MTCC 2453, 24 h, read-out: IZ
Micrococcus luteus [11] = test: Antibacterial activity against Micrococcus luteus MTCC 2470 at 20 ug/ml after 24 hrs by disk diffusion method; assay type: functional; conditions: MTCC 2470, 24 h, read-out: IZ
Staphylococcus aureus [12] = test: Antibacterial activity against Staphylococcus aureus MTCC 96 at 20 ug/ml after 24 hrs by disk diffusion method; assay type: functional; conditions: MTCC 96, 24 h, read-out: IZ
Bacillus subtilis [13] = test: Antibacterial activity against Bacillus subtilis MTCC 121 at 20 ug/ml after 24 hrs by disk diffusion method; assay type: functional; conditions: MTCC 121, 24 h, read-out: IZ
Staphylococcus [14] = test: Antibacterial activity against Staphylococcus MLS-16 MTCC 2940 at 20 ug/ml after 24 hrs by disk diffusion method; assay type: functional; conditions: MLS-16 MTCC 2940, 24 h, read-out: IZ
Candida albicans [15] = test: Antifungal activity against Candida albicans MTCC 3017 at 20 ug/ml after 24 hrs by disk diffusion method; assay type: functional; conditions: MTCC 3017, 24 h, read-out: IZ

SMILES	MIC (Bacillus subtilis [1])	MIC (Pseudomonas aeruginosa [2])	MIC (Candida albicans [3])	MIC (Staphylococcus [4])	Activity (Micrococcus luteus [5])	Activity [6]	MIC (Staphylococcus aureus [7])	MIC (Micrococcus luteus [8])	Activity (Pseudomonas aeruginosa [9])	Activity (Raoultella planticola)	Activity (Escherichia coli)	zone of inhibition at 20 µg/mL (Pseudomonas aeruginosa [10])	zone of inhibition at 20 µg/mL (Micrococcus luteus [11])	zone of inhibition at 20 µg/mL (Staphylococcus aureus [12])	zone of inhibition at 20 µg/mL (Bacillus subtilis [13])	zone of inhibition at 20 µg/mL (Staphylococcus [14])	zone of inhibition at 20 µg/mL (Candida albicans [15])
O=C1O[C@@H](CNS(=O)(=O)c2ccc(F)c(F)c2)CN1c1ccc(N2CCOCC2)c(F)c1	10 µg/mL (≈ 21.2 µM)	10 µg/mL (≈ 21.2 µM)	10 µg/mL (≈ 21.2 µM)	10 µg/mL (≈ 21.2 µM)	inactive	inactive	–	–	–	–	–	–	–	–	–	–	–
O=C1O[C@@H](CNS(=O)(=O)c2ccc(Oc3ccccc3)cc2)CN1c1ccc(N2CCOCC2)c(F)c1	8 µg/mL (≈ 15.2 µM)	–	6 µg/mL (≈ 11.4 µM)	4 µg/mL (≈ 7.58 µM)	–	inactive	4 µg/mL (≈ 7.58 µM)	8 µg/mL (≈ 15.2 µM)	inactive	inactive	inactive	–	–	–	–	–	–
O=C1O[C@@H](CNS(=O)(=O)c2cc(Cl)cc(Cl)c2)CN1c1ccc(N2CCOCC2)c(F)c1	8 µg/mL (≈ 15.9 µM)	40 µg/mL (≈ 79.3 µM)	8 µg/mL (≈ 15.9 µM)	8 µg/mL (≈ 15.9 µM)	inactive	inactive	8 µg/mL (≈ 15.9 µM)	–	–	inactive	inactive	–	–	–	–	–	–
CC(C)(C)OC(=O)N1CCN(c2ccc(N3C[C@H](CNS(=O)(=O)c4ccc(C(F)(F)F)cc4)OC3=O)cc2F)CC1	8 µg/mL (≈ 13.3 µM)	10 µg/mL (≈ 16.6 µM)	20 µg/mL (≈ 33.2 µM)	10 µg/mL (≈ 16.6 µM)	–	inactive	10 µg/mL (≈ 16.6 µM)	20 µg/mL (≈ 33.2 µM)	–	inactive	inactive	–	–	–	–	–	–
CC(=O)NC[C@H]1CN(c2ccc(N3CCOCC3)c(F)c2)C(=O)O1 [LINEZOLID]	1.5 µg/mL (≈ 4.45 µM)	–	–	1.5 µg/mL (≈ 4.45 µM)	–	–	1.5 µg/mL (≈ 4.45 µM)	1 µg/mL (≈ 2.96 µM)	–	–	–	12 mm	20 mm	28 mm	10 mm	18 mm	–
CC(C)(C)OC(=O)N1CCN(c2ccc(N3C[C@H](CNS(=O)(=O)c4ccc(F)cc4)OC3=O)cc2F)CC1	20 µg/mL (≈ 36.2 µM)	20 µg/mL (≈ 36.2 µM)	10 µg/mL (≈ 18.1 µM)	10 µg/mL (≈ 18.1 µM)	–	inactive	10 µg/mL (≈ 18.1 µM)	10 µg/mL (≈ 18.1 µM)	–	inactive	inactive	–	–	–	–	–	–
CC(=O)c1ccc(S(=O)(=O)NC[C@H]2CN(c3ccc(N4CCOCC4)c(F)c3)C(=O)O2)cc1	6 µg/mL (≈ 12.6 µM)	–	6 µg/mL (≈ 12.6 µM)	6 µg/mL (≈ 12.6 µM)	–	inactive	6 µg/mL (≈ 12.6 µM)	6 µg/mL (≈ 12.6 µM)	inactive	inactive	inactive	–	–	–	–	–	–
OC(Cn1cncn1)(Cn1cncn1)c1ccc(F)cc1F [FLUCONAZOLE]	–	–	1 µg/mL (≈ 3.27 µM)	–	–	–	–	–	–	–	–	–	–	–	–	–	20 mm
O=C1O[C@@H](CNS(=O)(=O)c2cccc3cccnc23)CN1c1ccc(N2CCSCC2)c(F)c1	8 µg/mL (≈ 15.9 µM)	8 µg/mL (≈ 15.9 µM)	8 µg/mL (≈ 15.9 µM)	6 µg/mL (≈ 11.9 µM)	inactive	inactive	6 µg/mL (≈ 11.9 µM)	–	–	inactive	inactive	–	–	–	–	–	–
O=C1O[C@@H](CNS(=O)(=O)c2ccc(C(F)(F)F)cc2)CN1c1ccc(N2CCNCC2)c(F)c1	8 µg/mL (≈ 15.9 µM)	8 µg/mL (≈ 15.9 µM)	10 µg/mL (≈ 19.9 µM)	6 µg/mL (≈ 11.9 µM)	–	–	6 µg/mL (≈ 11.9 µM)	8 µg/mL (≈ 15.9 µM)	–	inactive	inactive	16 mm	13 mm	17 mm	16 mm	15 mm	15 mm
O=C1O[C@@H](CNS(=O)(=O)c2ccc(F)c(Cl)c2)CN1c1ccc(N2CCSCC2)c(F)c1	10 µg/mL (≈ 19.8 µM)	–	20 µg/mL (≈ 39.7 µM)	8 µg/mL (≈ 15.9 µM)	inactive	inactive	8 µg/mL (≈ 15.9 µM)	–	inactive	inactive	inactive	–	–	–	–	–	–
O=C1O[C@@H](CNS(=O)(=O)c2cccs2)CN1c1ccc(N2CCOCC2)c(F)c1	4 µg/mL (≈ 9.06 µM)	4 µg/mL (≈ 9.06 µM)	4 µg/mL (≈ 9.06 µM)	4 µg/mL (≈ 9.06 µM)	–	inactive	4 µg/mL (≈ 9.06 µM)	6 µg/mL (≈ 13.6 µM)	–	inactive	inactive	19 mm	15 mm	20 mm	20 mm	18 mm	18 mm
O=C1O[C@@H](CNS(=O)(=O)c2cccc3cccnc23)CN1c1ccc(N2CCOCC2)c(F)c1	8 µg/mL (≈ 16.4 µM)	6 µg/mL (≈ 12.3 µM)	20 µg/mL (≈ 41.1 µM)	10 µg/mL (≈ 20.6 µM)	–	inactive	10 µg/mL (≈ 20.6 µM)	8 µg/mL (≈ 16.4 µM)	–	inactive	inactive	–	–	–	–	–	–
O=C1O[C@@H](CNS(=O)(=O)c2ccc(C(F)(F)F)cc2)CN1c1ccc(N2CCOCC2)c(F)c1	8 µg/mL (≈ 15.9 µM)	8 µg/mL (≈ 15.9 µM)	20 µg/mL (≈ 39.7 µM)	10 µg/mL (≈ 19.9 µM)	–	inactive	10 µg/mL (≈ 19.9 µM)	8 µg/mL (≈ 15.9 µM)	–	inactive	inactive	–	–	–	–	–	–
CC(=O)c1ccc(S(=O)(=O)NC[C@H]2CN(c3ccc(N4CCSCC4)c(F)c3)C(=O)O2)cc1	10 µg/mL (≈ 20.3 µM)	–	20 µg/mL (≈ 40.5 µM)	8 µg/mL (≈ 16.2 µM)	inactive	inactive	8 µg/mL (≈ 16.2 µM)	–	inactive	inactive	inactive	–	–	–	–	–	–
CC(=O)Nc1nc(C)c(S(=O)(=O)NC[C@H]2CN(c3ccc(N4CCSCC4)c(F)c3)C(=O)O2)s1	10 µg/mL (≈ 18.9 µM)	8 µg/mL (≈ 15.1 µM)	8 µg/mL (≈ 15.1 µM)	8 µg/mL (≈ 15.1 µM)	inactive	–	8 µg/mL (≈ 15.1 µM)	–	–	inactive	inactive	–	–	–	–	–	–
O=C1O[C@@H](CNS(=O)(=O)c2ccc(F)c(F)c2F)CN1c1ccc(N2CCOCC2)c(F)c1	6 µg/mL (≈ 12.3 µM)	8 µg/mL (≈ 16.3 µM)	6 µg/mL (≈ 12.3 µM)	6 µg/mL (≈ 12.3 µM)	inactive	inactive	6 µg/mL (≈ 12.3 µM)	–	–	inactive	inactive	–	–	–	–	–	–
O=C1O[C@@H](CNS(=O)(=O)c2cccc(Cl)c2)CN1c1ccc(N2CCOCC2)c(F)c1	6 µg/mL (≈ 12.8 µM)	–	8 µg/mL (≈ 17 µM)	6 µg/mL (≈ 12.8 µM)	–	inactive	6 µg/mL (≈ 12.8 µM)	8 µg/mL (≈ 17 µM)	inactive	inactive	inactive	–	–	–	–	–	–
O=C1O[C@@H](CNS(=O)(=O)c2ccc(F)c(Cl)c2)CN1c1ccc(N2CCOCC2)c(F)c1	6 µg/mL (≈ 12.3 µM)	–	6 µg/mL (≈ 12.3 µM)	6 µg/mL (≈ 12.3 µM)	–	inactive	6 µg/mL (≈ 12.3 µM)	6 µg/mL (≈ 12.3 µM)	inactive	inactive	inactive	–	–	–	–	–	–
CC(=O)Nc1nc(C)c(S(=O)(=O)NC[C@H]2CN(c3ccc(N4CCOCC4)c(F)c3)C(=O)O2)s1	8 µg/mL (≈ 15.6 µM)	8 µg/mL (≈ 15.6 µM)	20 µg/mL (≈ 38.9 µM)	20 µg/mL (≈ 38.9 µM)	inactive	–	20 µg/mL (≈ 38.9 µM)	–	–	inactive	inactive	–	–	–	–	–	–
O=C1O[C@@H](CNS(=O)(=O)c2ccc(C(F)(F)F)cc2)CN1c1ccc(N2CCSCC2)c(F)c1	10 µg/mL (≈ 19.2 µM)	8 µg/mL (≈ 15.4 µM)	8 µg/mL (≈ 15.4 µM)	8 µg/mL (≈ 15.4 µM)	inactive	inactive	8 µg/mL (≈ 15.4 µM)	–	–	inactive	inactive	–	–	–	–	–	–
O=C1O[C@@H](CNS(=O)(=O)c2cccs2)CN1c1ccc(N2CCSCC2)c(F)c1	2 µg/mL (≈ 4.37 µM)	4 µg/mL (≈ 8.74 µM)	4 µg/mL (≈ 8.74 µM)	4 µg/mL (≈ 8.74 µM)	–	inactive	4 µg/mL (≈ 8.74 µM)	6 µg/mL (≈ 13.1 µM)	–	inactive	inactive	–	–	–	–	–	–
O=C1O[C@@H](CNS(=O)(=O)c2ccc(F)cc2)CN1c1ccc(N2CCNCC2)c(F)c1	10 µg/mL (≈ 22.1 µM)	4 µg/mL (≈ 8.84 µM)	8 µg/mL (≈ 17.7 µM)	8 µg/mL (≈ 17.7 µM)	–	–	8 µg/mL (≈ 17.7 µM)	4 µg/mL (≈ 8.84 µM)	–	inactive	inactive	18 mm	14 mm	17 mm	20 mm	17 mm	16 mm
O=C1O[C@@H](CNS(=O)(=O)c2cc(S(=O)(=O)c3ccccc3)cs2)CN1c1ccc(N2CCSCC2)c(F)c1	8 µg/mL (≈ 13.4 µM)	8 µg/mL (≈ 13.4 µM)	8 µg/mL (≈ 13.4 µM)	6 µg/mL (≈ 10 µM)	inactive	inactive	6 µg/mL (≈ 10 µM)	–	–	inactive	inactive	–	–	–	–	–	–

Reference: ChEMBL document CHEMBL2331333, “Synthesis, biological evaluation of new oxazolidino-sulfonamides as potential antimicrobial agents” (2013)
